Source: PubChem BioAssay
Wee1 stabilizer – blocks degradation of human Wee1 kinase; P30291; HeLa Luc-Wee1K328M stability, luciferase luminescence; 100% = proteasome inhibitor MG132 effect; reporter increase, % at 5 µM; 220,000 tested, 1.2% active; AID 1321;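 active = activation above the mean of all tested compounds plus 3 SD, set per screening run, cut at about 8.8% in these data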;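 note: cells exposed to compound for 20 h before luminescence read; 0% = DMSO alone and 100% = MG132 at 30 µM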
Pf gametocyte – P. falciparum stage V gametocyte viability inhibition; P. falciparum stage V gametocytes, ATP luminescence, 24 h; inhibition, % at 10.9 µM; 150,000 tested, 0.065% active;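 active = inhibition above the mean plus 3 SD of compounds within the control limits, set per campaign, cut at about 38% in these data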;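 note: 0% = DMSO wells and 100% = medium only without gametocytes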
m-calpain inh – blocks pig calpain II enzyme activity. purified calpain II, fluorogenic peptide substrate, 30 min. inhibition, % at 16 µM. 220,000 tested, 0.37% active;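 active = inhibition above about 50%, limit read from the data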
RBBP9 inhibitor – inhibitors of human serine hydrolase RBBP9. O75884. recombinant RBBP9, FP-Rh probe fluorescence polarization. inhibition, % at 7.94 µM. 220,000 tested, 0.2% active. AID 1515;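 active = inhibition above the campaign mean of all tested compounds plus 3 SD, cut at about 14% in these data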;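 note: plate controls were DMSO wells with RBBP9 for no effect and wells lacking RBBP9 protein for full effect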
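Test system: recombinant human RBBP9. Quantity: 2.5 µM RBBP9 dispensing solution, before mixing. Detection: FP readout at 525/598 nm. Reagent: Serine-hydrolase probe FP-Rh, 375 nM pre-mixing. Measure: % inhibition. Control set: DMSO-treated enzyme wells and wells lacking RBBP9. Buffer or medium: Tris-NaCl-Pluronic buffer, pH 8.0. Times: preincubation 30 min plus labeling 45 min at 25 °C.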
TNF death inh – blocks TNF-alpha induced death of Jurkat FADD-/- cells. Jurkat FADD-/- TNF necroptosis rescue, ATP luminescence, 24 h; 0 = TNF only, 100 = no-TNF cells. activation (protection from cell death), % at 10 µM. 220,000 tested, 0.068% active. AID 463075;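 active = activation, meaning protection from cell death, of at least 50% relative to plate controls; inactive = activation below 50%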;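 note: necroptosis triggered by 40 ng/mL TNF-alpha added together with compound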
L929 necroptosis – L929 zVAD cell death inhibition; L929 zVAD necroptosis rescue, ATP luminescence, 24 h; with zVAD 60 µM; viability rescue, % at 10 µM; 220,000 tested, 0.38% active;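 active = activation, scaled between plate controls, above about 75%, limit read from the data; inactive = activation under that limit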;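 note: 0% = zVAD with DMSO and 100% = DMSO alone without zVAD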
Wee1 degr conf – human Wee1 degradation inhibition, confirmation; activation, % at 5 µM; AID 1410; 1,100 tested, 4% active; HeLa Luc-Wee1K328M degradation, luminescence; vehicle 0%, proteasome-blocked wells 100%; shares compounds with Wee1 stabilizer; in the data active = activation above about 8.9%
Numbers without * were called inactive. Compounds with a hit are over-represented: about 2.1% of the library has one in this group of screens.

What do the screens show for `CCOC(=O)C1=c2/c(=C/c3ccncc3)c(N)c(C(=O)OC)n2C(=O)C(c2ccncc2)S1` (stereo not drawn)?
Wee1 stabilizer: 19.1*; Pf gametocyte: -3.1; m-calpain inh: -38.4; RBBP9 inhibitor: -3.3; TNF death inh: -4.7; L929 necroptosis: -1.6; Wee1 degr conf: 1.1

What do the screens show for `CCN(CC(=O)NCc1cccs1)c1ccc(S(=O)(=O)N2CCCC2)cn1`?
Wee1 stabilizer: 13.7*; Pf gametocyte: 13.1; m-calpain inh: -41.4; RBBP9 inhibitor: 0.6; TNF death inh: 0.9; L929 necroptosis: 1.1; Wee1 degr conf: 2.1

How did CC(C)(C)c1ccc(-c2nnc(N)o2)cc1 do in these assays?
Wee1 stabilizer: -1.0; Pf gametocyte: 14.9; m-calpain inh: -3.4; RBBP9 inhibitor: -1.5; TNF death inh: 3.1; L929 necroptosis: 1.9

How did Cc1cc(NC(=O)CSc2nncn2N)no1 do in these assays?
Wee1 stabilizer: 2.7; Pf gametocyte: 17.6; m-calpain inh: -14.2; RBBP9 inhibitor: -11.3; TNF death inh: -0.1; L929 necroptosis: 0.1

What do the screens show for `CCOC(=O)C1=C(NC(=O)c2ccc(Br)o2)Nc2ccccc2N=C1`?
Wee1 stabilizer: 3.4; Pf gametocyte: 15.2; m-calpain inh: 27.8; RBBP9 inhibitor: -6.5; TNF death inh: 1.2; L929 necroptosis: -0.1

Results for FC(F)(F)c1cc(-c2ccccc2)nc2nc(N3CCOCC3)sc12 ?
Wee1 stabilizer: -0.4; m-calpain inh: -108.5; RBBP9 inhibitor: -13.6; TNF death inh: 0.5; L929 necroptosis: 0.1

What do the screens show for `COc1ccc(S(=O)(=O)N2CCN(CC(=O)Nc3ccc(F)c(F)c3)CC2)cc1`?
Wee1 stabilizer: 12.1*; Pf gametocyte: -2.1; m-calpain inh: 2.4; RBBP9 inhibitor: -8.5; TNF death inh: 2.8; L929 necroptosis: 0.4; Wee1 degr conf: 0.6

How did Cc1ccc(NC(=O)Nc2cccs2)c(Cl)c1 do in these assays?
Wee1 stabilizer: 2.1; Pf gametocyte: -7.5; m-calpain inh: 17.3; RBBP9 inhibitor: -3.1; TNF death inh: -2.6; L929 necroptosis: 0.2

How did CC(c1ccccc1)n1cc(C(=O)NCC2COc3ccccc3O2)nn1 (stereo not drawn) do in these assays?
Wee1 stabilizer: 15.2*; m-calpain inh: 9.4; RBBP9 inhibitor: 0.9; TNF death inh: 1.4; L929 necroptosis: 0.1; Wee1 degr conf: 3.0

Results for O=C(N/N=C/c1cc(Br)c(O)c(Br)c1)c1cccc(C(F)(F)F)c1 ?
Wee1 stabilizer: 12.2*; Pf gametocyte: 3.2; m-calpain inh: -22.9; RBBP9 inhibitor: -0.9; TNF death inh: 3.1; L929 necroptosis: 1.7; Wee1 degr conf: 1.6

How did Cc1nn(-c2ccccc2)c(N)c1C1(O)C(=O)N(C(C)C)c2ccccc21 (stereo not drawn) do in these assays?
Wee1 stabilizer: -2.6; Pf gametocyte: -26.2; m-calpain inh: -1.1; RBBP9 inhibitor: -7.4; TNF death inh: 2.4; L929 necroptosis: 1.7

How did CN(Cc1ccccc1F)c1nc(-c2cccs2)nc2ccccc12 do in these assays?
Wee1 stabilizer: 13.8*; Pf gametocyte: -0.1; m-calpain inh: 6.7; RBBP9 inhibitor: -4.7; TNF death inh: 0.7; L929 necroptosis: 1.3; Wee1 degr conf: 4.2

Results for CCN(CC)C(=O)CSCc1cnn(-c2ccccc2)c1-n1cccc1 ?
Wee1 stabilizer: 15.8*; Pf gametocyte: 8.3; m-calpain inh: 0.7; RBBP9 inhibitor: 5.1; TNF death inh: 0.7; L929 necroptosis: -0.3; Wee1 degr conf: 1.4

How did COc1ccc(NC(=O)/C=C2\SC(=O)NC2=O)cc1 do in these assays?
Wee1 stabilizer: 15.2*; m-calpain inh: -11.7; RBBP9 inhibitor: 3.4; TNF death inh: 0.2; L929 necroptosis: 0.3; Wee1 degr conf: 2.5

How did COc1ccc(Nc2nc3ccccc3c(=O)s2)c(OC)c1 do in these assays?
Wee1 stabilizer: 1.1; m-calpain inh: 5.4; RBBP9 inhibitor: -1.3; TNF death inh: 0.1; L929 necroptosis: 0.4
